Hits are enriched below; roughly 4.8% of the tested compounds scored in any of these assays.
CHOP UPR activ = apoptotic UPR (CHOP) activation; AID 449763; activation, % at 10 µM; CHO-CHOP luciferase reporter, luminescence; percent of tunicamycin response over DMSO baseline; 330,000 tested, 0.34% active;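 active = at 10 µM dose, activation of 40% or more, normalized to positive control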;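 also: 100% = tunicamycin at 10 µg/mL and 0% = DMSO alone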
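System: CHO CHOP reporter cells. Amount: 500 cells per well. Buffer or medium: F12 medium, 10% FBS. Compound dosing: one dose, 10 µM in 0.5% DMSO. Incubation: 6 h compound exposure at 37 °C after overnight seeding. Technique: Steady-Glo luciferase luminescence. Benchmarks: tunicamycin and DMSO controls.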
CSC inhib = cancer stem cell inhibition; cancer stem cell-like cells viability, luminescence; inhibition, % at 7.5 µM; 300,000 tested, 1.1% active; AID 2717; in the data active = inhibition above about 75%; tested in HMLE shEcad cells
Beta cell apopt = blocks beta cell apoptosis. INS-1E cytokine-induced death, ATP luminescence, 48 h; percent of positive-control rescue, neutral wells zero. protection from apoptosis, % (concentration not given with the values). 300,000 tested, 0.8% active. AID 435005;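 active = Every replicate reaches about 75%, or at least half do and their mean reaches it too, limit read from the data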;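 also: 0% = cytokine-treated negative control wells and 100% = positive control rescue; higher means more ATP so stronger rescue from cytokine killing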
Mdm2 MdmX PPI = inhibitors of human Mdm2/MdmX interaction; AID 485346; O15151+Q00987; SaOS-2 split-luciferase Mdm2/MdmX complementation, luminescence; inhibition, % at 8 µM; 330,000 tested, 3% active;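 active = inhibition of at least 50% at 8 µM in the primary screen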
SKKanGAS inh = inhibitors of SKKanGAS S. pyogenes growth in kanamycin (SK-promoter or general growth effect); inhibition, % at 7.5 µM; BacTiter-Glo, 6 h; 300,000 tested, 1.3% active;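 active = mean replicate score, as percent of positive control median, at least 50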;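 also: strain carries kanamycin resistance gene driven by streptokinase promoter and grows in 40 µg/ml kanamycin; loss of luminescence reflects streptokinase promoter inhibition or plain growth inhibition; 0% = median of DMSO wells and 100% = positive control at its reference dose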
UPR XBP1 act = adaptive UPR (XBP1) activation; CHO-XBP1 luciferase reporter, IRE1-XBP1 UPR activation, luminescence; percent of tunicamycin response, DMSO as zero; 330,000 tested, 0.33% active; activation, % at 20 µM;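 active = versus positive control, 20 µM dose yields 30% or more activation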;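 also: 100% = tunicamycin at 10 µg/mL and 0% = DMSO only wells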
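Material: CHO cell line with stable XBP1 luciferase reporter; buffer or medium: F12 medium containing 10% fetal bovine serum; compound: single point, 20 µM final compound, 1% DMSO; incubation: 6 h treatment, 37 °C; measured by: glow luminescence from Steady-Glo reagent; evaluation: activation, % of tunicamycin; control set: tunicamycin high, DMSO low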
Mdm2 MdmX conf = confirmation of human Mdm2/MdmX interaction inhibitors | shares compounds with Mdm2 MdmX PPI | Mdm2-MdmX binding, luminescent assay | inhibition, % at 8 µM | 10,000 tested, 55% active | AID 489028; in the data active = inhibition above about 40%
FLuc counter = inhibits full-length luciferase, flagging false Mdm2/MdmX hits | shares compounds with Mdm2 MdmX PPI | SaOS-2 full-length luciferase counterscreen, luminescence | inhibition, % at 8 µM | 6,200 tested, 77% active;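 active = mean inhibition at 8 µM reaching about 37%, which flags the compound as non-specific, limit read from the data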;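 also: p53-null SaOS-2 cells with luciferase driven by a doxycycline-inducible promoter; compound on cells about two nights before reading with doxycycline added after day one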
An asterisk follows results filed as active; ? = inconclusive; . = no result shown.

SMILES | CHOP UPR activ | CSC inhib | Beta cell apopt | Mdm2 MdmX PPI | SKKanGAS inh | UPR XBP1 act | Mdm2 MdmX conf | FLuc counter
Cc1nc2ccc(C(=O)N3c4ccccc4CC3C)cc2s1 (stereo unspecified) | 1.6 | -7.2 | 8.4 | 66.1* | 0.6 | -0.8 | 57.6* | 50.0*
CCOc1ccc(-c2nnn(CC(=O)NCc3ccc(OC)cc3)n2)cc1OCC | -1.8 | 0.5 | 4.6 | 61.9* | -4.1 | -1.4 | 15.8 | .
COc1cccc(N2CCN(c3ncnc4c3cnn4-c3ccc(C)cc3C)CC2)c1 | -6.6 | 42.0 | 48.8 | 89.5* | 19.7 | -9.3 | 100.2* | 28.0
COc1ccc2[nH]c3c(c2c1)CCNC3C1CC=C(C)CC1 (stereo unspecified) | -0.4 | -3.6 | 20.5 | 66.6* | -2.9 | 0.7 | 60.7* | 57.4*
O=C(O)c1ccccc1N=Cc1c(O)n(-c2nccs2)c(=O)c2ccccc12 | 3.7 | 0.3 | 0.6 | 16.3 | -10.0 | -1.4 | . | .
O=C(NCCOc1ccccc1Cl)c1ccc2c(c1)S(=O)(=O)c1cc(Cl)ccc1C2=O | 0.9 | 2.1 | -3.0 | 3.0 | . | -3.0 | . | .
CCC(=O)Nc1nonc1-c1nc2ccccc2n1CCC(C)C | -4.5 | -0.7 | -18.8 | 50.4* | 22.0 | 2.0 | 56.1* | 55.9*
CCCC(C)NC(=O)Cc1ccc(S(=O)(=O)N2CCOCC2)s1 (stereo unspecified) | 0.3 | -7.2 | -23.6 | -19.9 | . | -2.9 | . | .
CCOC(=O)c1sc(N)c(C(=O)Nc2ccccc2OC)c1C | 1.6 | 59.3 | 15.4 | 56.2* | 2.6 | 2.3 | 64.6* | 57.4*
COc1ccc(OC)c(NC(=O)C2CC(=O)N(Cc3ccco3)C2)c1 (stereo unspecified) | 0.0 | . | . | 26.8 | . | -1.3 | . | .
COc1ccc(OC)c(CN2CCN(C(=O)c3cccc(S(=O)(=O)Nc4ccc(C)cc4)c3)CC2)c1 | -0.7 | -14.7 | . | 16.3 | 1.6 | -3.7 | . | .
Cc1ccc(C(=O)Nc2c(C)cc(C)c3cccnc23)cc1 | 3.5 | 50.5 | -0.3 | -22.9 | -9.1 | -1.9 | . | .
c1coc(C2Nc3cccc4cccc(c34)N2)c1 | 0.0 | 2.7 | -5.7 | 33.3 | 9.4 | 3.2 | . | .
CC(=O)c1ccc(N2CCN(C(=O)c3cc(-c4ccncc4)nc4ccc(Cl)cc34)CC2)cc1 | 6.3 | 1.4 | 3.2 | 62.9* | 1.0 | -2.6 | 29.6 | .
Cc1cccc(NC(=O)c2cc(-c3ccc(C)s3)nc3ccccc23)n1 | 2.5 | 51.4 | 9.5 | 73.4* | -2.1 | -0.1 | 59.0* | 83.3*
COc1ccccc1/C=N/OCc1cc(C(C)=O)ccc1OC | 0.8 | -7.5 | ? | 0.8 | 4.3 | -1.3 | . | .
COc1cc(NC(=O)CN2C(=O)COc3ccc(S(=O)(=O)N4CCCC4)cc32)cc(OC)c1 | -0.2 | -8.5 | -1.8 | 14.9 | 10.8 | -4.0 | . | .
COc1ccc(/C=C2\CCC/C(=C\C=N\N(C)C)C2=O)cc1 | 2.5 | 85.6* | -10.2 | 94.6* | 5.6 | 22.7 | 50.6* | 29.2
N#Cc1ccc(C(=O)OCC(=O)Nc2cccc(S(=O)(=O)NC3=NCCC3)c2)cc1 | 2.1 | -9.4 | -3.5 | 5.9 | . | -1.9 | . | .
CC(=O)/C(C#N)=C1\NC(=O)C(Cc2ccc(C)c(Cl)c2)S1 (stereo unspecified) | 2.8 | 45.4 | -5.7 | 79.4* | 21.6 | -0.5 | 78.1* | 31.8
O=C(NCc1cccnc1)c1c(O)c2cccc3c2n(c1=O)CCC3 | -1.0 | -1.2 | -7.0 | 70.8* | -2.4 | 3.0 | 44.7* | 31.4
Cc1ccc(C(=O)N2CCN(c3ccc(NC(=S)NC(=O)c4cccs4)cc3)CC2)cc1 | 0.0 | -1.2 | . | 41.4 | 25.8 | -3.4 | . | .
O=C(CCN1C(=O)/C(=C\c2cccc(Br)c2)SC1=S)N1CCOCC1 | 10.6 | 18.1 | -40.0 | 61.0* | -0.3 | -3.9 | 47.4* | 21.2
Cc1c(C(=O)N2CCN(Cc3ccccc3)CC2)oc2c1C(=O)CC(C)(C)C2 | -0.6 | 33.0 | -4.8 | 4.2 | -9.1 | -3.0 | . | .

Compound activity deposited in PubChem by several laboratories.
